Measured values published in ChEMBL document CHEMBL1149179, “Synthesis and biological evaluation of a new class of geldanamycin derivatives as potent inhibitors of Hsp90” (J Med Chem, 2004).
pIC50: −log10 of the molar value.

Experiments:
Heat shock protein HSP90 [1] = target: T1, Heat shock protein HSP90 (Homo sapiens, UniProt P07900+P08238); test: Concentration required to inhibit biotin-GM binding to recombinant heat shock protein 90(rHsp90); format: protein assay
Procedure, shortened: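 rHsp90 coated in PBS overnight at 4 °C. Compound at 100–0.3 µM or DMSO for 60 min at 37 °C. Then 10 µM biotinylated geldanamycin 60 min and 20 µg/mL streptavidin-phycoerythrin 60 min, both at 37 °C, with washes between. Fluorescence read at ex 485/em 580 nm, minus an uncoated-well background. % binding inhibition calculated versus DMSO.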

Heat shock protein HSP90 [2] = target: T1, Heat shock protein HSP90; test: […] human epidermal growth factor 2 (Her-2) degradation in MCF-7 cells; format: cell-based; settings: mcf7
Procedure, shortened: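 MCF7 cells in DMEM with 10% FBS and 10 mM HEPES, treated at 65–70% confluence with compound (1000 nM down to 3 nM, half-log steps) for 16 h. Trypsinized cells stained with PE anti-Her-2 or PE isotype control (1 µg/mL, 15 min). Flow cytometry with 10,000 events; control-subtracted mean fluorescence versus DMSO cells. EC50 = 50% Her-2 degradation; n = 2.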

Heat shock protein HSP90 [3] = target: T1, Heat shock protein HSP90; test: (§1) Concentration required to inhibit Bis-ANS activity by recombinant heat shock protein 90 (rHSP90) conformational assay
Procedure, shortened: (§2)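 Compound at 100–0.3 µM or DMSO for 60 min at 37 °C, then bis-ANS (0.1 mM stock) for 30 min at 37 °C. Fluorescence read at ex 393/em 484 nm, minus a no-protein background. IC50 = 50% inhibition of bis-ANS signal versus DMSO; n = 2.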

[4] = Ratio of inhibitory concentration of rHsp90 and cell lysate Hsp90
Heat shock protein HSP90 [5] = target: T1, Heat shock protein HSP90; test: Concentration of test compound required for half-maximal inhibition of binding of Heat shock 90 KD protein by MCF-7 cell lysate assay; format: cell-based
Procedure, shortened: (§3)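 Lysate incubated ± compound 30 min at 4 °C, then with biotin-GM on streptavidin magnetic beads 1 h at 4 °C. Beads washed three times and boiled in SDS sample buffer. Bound Hsp90 detected by Western blot and band quantitation. IC50 taken as half-maximal inhibition of binding.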

[6] = as §1; set-up: species or system Homo sapiens; procedure, shortened: as §2
MCF7 = test: Inhibitory concentration of compound against MCF-7 cells by MTS assay; format: functional, cell-based; settings: Homo sapiens
Procedure, shortened: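 MCF7 cells seeded at 2000/well in DMEM with 10% FBS and left overnight to adhere; final culture volume 100 µL. Viability read with MTS/PMS (mixed 20:1, 20 µL per well) as A490 after 2-4 h, with cell-free medium plus MTS-PMS as background. % viable cells taken relative to untreated cells; IC50 is the concentration giving 50% viable cells; n = 2.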

Heat shock protein HSP90 [7] = target: T1, Heat shock protein HSP90; test: Concentration of test compound required for inhibition of binding of rHsp90 in MCF-7 cell lysate; format: cell-based; procedure, shortened: as §3

IC50 (Heat shock protein HSP90 [1]) [nM]	IC50 (Heat shock protein HSP90 [2]) [nM]	IC50 (Heat shock protein HSP90 [3]) [nM]	pIC50 [6]	pIC50 (Heat shock protein HSP90 [3])	SMILES	Ratio [4]	IC50 (Heat shock protein HSP90 [5]) [nM]	pIC50 (Heat shock protein HSP90 [1])	pIC50 (MCF7)	IC50 (Heat shock protein HSP90 [7]) [nM]
1500	250	1500			CO[C@H]1/C=C\C=C(/C)C(=O)NC2=CC(=O)C(NC(=O)c3ccc(F)cc3)=C(C[C@@H](C)C[C@H](OC)[C@H](O)[C@@H](C)/C=C(\C)[C@@H]1OC(N)=O)C2=O					
			6.15		C=CCNC1=C2C[C@@H](C)C[C@H](OC)[C@H](O)[C@@H](C)/C=C(\C)[C@H](OC(N)=O)[C@@H](OC)/C=C/C=C(\C)C(=O)NC(=CC1=O)C2=O	40				
3500	300	2000			CO[C@H]1/C=C\C=C(/C)C(=O)NC2=CC(=O)C(NC(=O)c3ccc([N+](=O)[O-])cc3)=C(C[C@@H](C)C[C@H](OC)[C@H](O)[C@@H](C)/C=C(\C)[C@@H]1OC(N)=O)C2=O					
1100	180	1000			COc1ccccc1C(=O)NC1=C2C[C@@H](C)C[C@H](OC)[C@H](O)[C@@H](C)/C=C(\C)[C@H](OC(N)=O)[C@@H](OC)/C=C\C=C(/C)C(=O)NC(=CC1=O)C2=O					
3000	260	3000			CCOC(=O)NC1=C2C[C@@H](C)C[C@H](OC)[C@H](O)[C@@H](C)/C=C(\C)[C@H](OC(N)=O)[C@@H](OC)/C=C\C=C(/C)C(=O)NC(=CC1=O)C2=O					
	1000	10000			CO[C@H]1/C=C\C=C(/C)C(=O)NC2=CC(=O)C(NC(=O)c3cccc(CCl)c3)=C(C[C@@H](C)C[C@H](OC)[C@H](O)[C@@H](C)/C=C(\C)[C@@H]1OC(N)=O)C2=O					
5000	400	4000			COc1ccc(C(=O)NC2=C3C[C@@H](C)C[C@H](OC)[C@H](O)[C@@H](C)/C=C(\C)[C@H](OC(N)=O)[C@@H](OC)/C=C\C=C(/C)C(=O)NC(=CC2=O)C3=O)cc1					

Further lines, the molecule ahead of its results:

SMILES	IC50 (Heat shock protein HSP90 [1]) [nM]	IC50 (Heat shock protein HSP90 [2]) [nM]	IC50 (Heat shock protein HSP90 [3]) [nM]	pIC50 [6]	pIC50 (Heat shock protein HSP90 [3])	Ratio [4]	IC50 (Heat shock protein HSP90 [5]) [nM]	pIC50 (Heat shock protein HSP90 [1])	pIC50 (MCF7)	IC50 (Heat shock protein HSP90 [7]) [nM]
CO[C@H]1/C=C\C=C(/C)C(=O)NC2=CC(=O)C(NC(=O)c3cccs3)=C(C[C@@H](C)C[C@H](OC)[C@H](O)[C@@H](C)/C=C(\C)[C@@H]1OC(N)=O)C2=O	2000	400	3000			75	40			
CCN(Cc1ccccc1)Cc1ccc(C(=O)NC2=C3C[C@@H](C)C[C@H](OC)[C@H](O)[C@@H](C)/C=C(\C)[C@H](OC(N)=O)[C@@H](OC)/C=C\C=C(/C)C(=O)NC(=CC2=O)C3=O)cc1		140			6.00	92		5.96	6.70	12
C=CCNC(=O)NC1=C2C[C@@H](C)C[C@H](OC)[C@H](O)[C@@H](C)/C=C(\C)[C@H](OC(N)=O)[C@@H](OC)/C=C\C=C(/C)C(=O)NC(=CC1=O)C2=O	35000	> 10000								
CO[C@H]1/C=C\C=C(/C)C(=O)NC2=CC(=O)C(NC(=O)c3ccc(CCl)cc3)=C(C[C@@H](C)C[C@H](OC)[C@H](O)[C@@H](C)/C=C(\C)[C@@H]1OC(N)=O)C2=O	4000	550	2000							
CO[C@H]1/C=C\C=C(/C)C(=O)NC2=CC(=O)C(NC(=O)OCC(C)C)=C(C[C@@H](C)C[C@H](OC)[C@H](O)[C@@H](C)/C=C(\C)[C@@H]1OC(N)=O)C2=O		120	4000			1330		5.40	6.74	3
CO[C@H]1/C=C\C=C(/C)C(=O)NC2=CC(=O)C(NC(=O)c3ccc(CN4CCCCC4)cc3)=C(C[C@@H](C)C[C@H](OC)[C@H](O)[C@@H](C)/C=C(\C)[C@@H]1OC(N)=O)C2=O	2500	> 10000	2100							
CO[C@H]1/C=C\C=C(/C)C(=O)NC2=CC(=O)C(NC(=O)c3ccc(CN4CCN(c5ccc([N+](=O)[O-])cc5)CC4)cc3)=C(C[C@@H](C)C[C@H](OC)[C@H](O)[C@@H](C)/C=C(\C)[C@@H]1OC(N)=O)C2=O	1000	200	1300							
COc1ccc(N2CCN(Cc3ccc(C(=O)NC4=C5C[C@@H](C)C[C@H](OC)[C@H](O)[C@@H](C)/C=C(\C)[C@H](OC(N)=O)[C@@H](OC)/C=C\C=C(/C)C(=O)NC(=CC4=O)C5=O)cc3)CC2)cc1	3000	220	1500							
